Assay results as given in ChEMBL document CHEMBL1147539, “Synthesis and biological evaluation of novel, selective, nonsteroidal glucocorticoid receptor antagonists” (Bioorg Med Chem Lett, 2004).

Key:
[1] = biological target: T1, Glucocorticoid receptor (Homo sapiens, UniProt P04150)
T1 sequence (P04150 whole entry): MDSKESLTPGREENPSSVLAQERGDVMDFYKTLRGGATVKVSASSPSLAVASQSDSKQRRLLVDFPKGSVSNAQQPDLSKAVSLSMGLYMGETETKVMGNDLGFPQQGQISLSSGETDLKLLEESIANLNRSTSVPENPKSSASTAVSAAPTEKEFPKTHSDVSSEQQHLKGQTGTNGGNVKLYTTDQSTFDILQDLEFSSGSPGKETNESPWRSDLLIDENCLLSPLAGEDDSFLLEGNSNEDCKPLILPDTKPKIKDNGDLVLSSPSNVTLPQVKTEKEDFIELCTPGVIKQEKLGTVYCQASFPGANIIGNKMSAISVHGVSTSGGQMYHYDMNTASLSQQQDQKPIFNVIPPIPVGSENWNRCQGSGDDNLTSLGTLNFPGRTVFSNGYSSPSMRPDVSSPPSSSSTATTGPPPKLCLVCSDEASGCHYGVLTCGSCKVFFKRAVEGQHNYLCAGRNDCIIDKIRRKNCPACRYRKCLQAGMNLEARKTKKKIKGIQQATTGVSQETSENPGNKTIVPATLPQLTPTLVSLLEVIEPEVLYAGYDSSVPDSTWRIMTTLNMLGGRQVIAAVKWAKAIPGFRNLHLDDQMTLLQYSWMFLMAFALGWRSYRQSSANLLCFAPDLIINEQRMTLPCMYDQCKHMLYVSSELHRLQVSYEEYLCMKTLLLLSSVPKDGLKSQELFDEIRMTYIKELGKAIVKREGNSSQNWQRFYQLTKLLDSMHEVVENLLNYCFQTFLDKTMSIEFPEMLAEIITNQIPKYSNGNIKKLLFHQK

[2] = biological target: T1, Glucocorticoid receptor; test: Effect on human Glucocorticoid receptor (GR) in a whole cell assay to measure functional cellular GR-antagonism (GRAF)
[3] = biological target: T1, Glucocorticoid receptor; remark: listed apart in the source
[4] = biological target: T1, Glucocorticoid receptor; test: Displacement of [3H]dexamethasone from human Glucocorticoid receptor (GR)
[5] = biological target: T2, Progesterone receptor (Homo sapiens, UniProt P06401); test: Displacement of [3H]progesterone from human Progesterone receptor
T2 sequence (P06401 whole entry): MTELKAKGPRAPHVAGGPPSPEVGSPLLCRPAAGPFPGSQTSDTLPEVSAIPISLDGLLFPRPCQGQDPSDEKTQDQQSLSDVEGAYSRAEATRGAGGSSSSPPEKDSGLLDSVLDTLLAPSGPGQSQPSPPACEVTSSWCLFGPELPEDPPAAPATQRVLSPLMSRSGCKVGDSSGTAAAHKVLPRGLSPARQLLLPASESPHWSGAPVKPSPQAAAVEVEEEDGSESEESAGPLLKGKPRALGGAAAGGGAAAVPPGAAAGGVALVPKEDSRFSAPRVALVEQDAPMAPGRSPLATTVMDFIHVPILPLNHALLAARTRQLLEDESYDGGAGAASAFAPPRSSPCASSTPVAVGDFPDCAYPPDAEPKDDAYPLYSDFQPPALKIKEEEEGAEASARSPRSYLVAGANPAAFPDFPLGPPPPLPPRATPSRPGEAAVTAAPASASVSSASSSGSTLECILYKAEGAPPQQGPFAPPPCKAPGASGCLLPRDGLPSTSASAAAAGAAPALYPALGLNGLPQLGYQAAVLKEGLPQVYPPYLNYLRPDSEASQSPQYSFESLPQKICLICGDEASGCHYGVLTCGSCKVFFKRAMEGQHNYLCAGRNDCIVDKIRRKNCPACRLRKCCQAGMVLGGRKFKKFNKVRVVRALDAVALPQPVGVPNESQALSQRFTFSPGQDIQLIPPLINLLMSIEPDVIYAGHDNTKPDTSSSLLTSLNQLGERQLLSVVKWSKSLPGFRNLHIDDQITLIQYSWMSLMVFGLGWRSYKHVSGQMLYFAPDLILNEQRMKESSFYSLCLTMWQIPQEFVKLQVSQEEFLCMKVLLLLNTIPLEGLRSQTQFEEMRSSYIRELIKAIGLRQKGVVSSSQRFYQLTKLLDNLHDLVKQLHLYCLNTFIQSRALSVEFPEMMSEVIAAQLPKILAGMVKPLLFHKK
In short: (§1)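 Human steroid receptor (PR, MR, AR, ERα) binding measured by radioligand displacement, with IC50s determined in duplicate. Values without a range come from a single experiment, and values with a range are geometric means of repeat experiments.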

[6] = biological target: T1, Glucocorticoid receptor; test: Displacement of [3H]dexamethasone from human Glucocorticoid receptor (GR); Value ranges from 378-814 nM
[7] = biological target: T3, Estrogen receptor (Homo sapiens, UniProt P03372); test: Displacement of [3H]estradiol from human estrogen receptor alpha
T3 sequence (P03372 whole entry): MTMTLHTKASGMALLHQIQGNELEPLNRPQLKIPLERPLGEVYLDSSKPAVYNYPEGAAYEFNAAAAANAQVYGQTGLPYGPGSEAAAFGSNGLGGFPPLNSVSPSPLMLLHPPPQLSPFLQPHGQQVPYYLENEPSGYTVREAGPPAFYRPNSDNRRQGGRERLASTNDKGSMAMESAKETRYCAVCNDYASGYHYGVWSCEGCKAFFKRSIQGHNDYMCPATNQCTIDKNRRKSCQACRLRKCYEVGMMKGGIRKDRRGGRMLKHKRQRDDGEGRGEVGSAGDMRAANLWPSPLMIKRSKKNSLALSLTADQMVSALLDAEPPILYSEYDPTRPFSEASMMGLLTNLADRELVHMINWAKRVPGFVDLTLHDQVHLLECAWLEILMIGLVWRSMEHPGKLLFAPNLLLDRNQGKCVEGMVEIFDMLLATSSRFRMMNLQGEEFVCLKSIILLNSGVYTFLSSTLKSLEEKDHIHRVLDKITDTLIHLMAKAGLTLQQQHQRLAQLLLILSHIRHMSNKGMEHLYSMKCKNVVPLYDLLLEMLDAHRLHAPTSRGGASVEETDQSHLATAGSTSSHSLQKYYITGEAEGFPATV
In short: as §1

[8] = biological target: T4, Mineralocorticoid receptor (Homo sapiens, UniProt P08235); test: Displacement of [3H]aldosterone from human Mineralocorticoid receptor
T4 sequence (P08235 whole entry): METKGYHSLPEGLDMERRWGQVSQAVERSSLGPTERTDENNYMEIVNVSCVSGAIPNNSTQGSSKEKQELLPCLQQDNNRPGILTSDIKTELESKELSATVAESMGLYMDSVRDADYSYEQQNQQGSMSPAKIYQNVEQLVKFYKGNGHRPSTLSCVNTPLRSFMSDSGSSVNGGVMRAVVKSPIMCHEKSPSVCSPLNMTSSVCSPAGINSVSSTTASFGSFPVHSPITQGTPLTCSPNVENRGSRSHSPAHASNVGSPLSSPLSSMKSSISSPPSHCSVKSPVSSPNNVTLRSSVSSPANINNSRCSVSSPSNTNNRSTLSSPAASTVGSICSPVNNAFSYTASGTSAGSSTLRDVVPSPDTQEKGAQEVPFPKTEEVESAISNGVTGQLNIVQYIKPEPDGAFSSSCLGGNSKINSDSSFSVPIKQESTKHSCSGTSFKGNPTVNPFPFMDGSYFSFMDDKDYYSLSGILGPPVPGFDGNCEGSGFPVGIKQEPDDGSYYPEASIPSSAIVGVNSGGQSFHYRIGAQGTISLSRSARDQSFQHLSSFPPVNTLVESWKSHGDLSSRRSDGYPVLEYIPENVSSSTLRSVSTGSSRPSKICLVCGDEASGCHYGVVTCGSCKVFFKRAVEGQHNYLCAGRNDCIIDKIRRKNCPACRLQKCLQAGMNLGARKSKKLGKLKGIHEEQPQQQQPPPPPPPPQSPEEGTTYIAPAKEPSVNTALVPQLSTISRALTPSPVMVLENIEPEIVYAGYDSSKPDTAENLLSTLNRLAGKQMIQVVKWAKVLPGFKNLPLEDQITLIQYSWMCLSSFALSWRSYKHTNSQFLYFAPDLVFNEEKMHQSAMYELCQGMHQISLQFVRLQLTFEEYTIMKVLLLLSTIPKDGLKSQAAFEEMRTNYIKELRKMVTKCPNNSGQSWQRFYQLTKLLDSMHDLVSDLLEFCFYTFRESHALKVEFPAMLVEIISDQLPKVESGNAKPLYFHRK
In short: as §1

[9] = biological target: T1, Glucocorticoid receptor; test: Displacement of [3H]dexamethasone from human Glucocorticoid receptor (GR); […]
[10] = biological target: T1, Glucocorticoid receptor; test: Displacement of [3H]dexamethasone from human Glucocorticoid receptor (GR); Value ranges from 5-6 nM
In short: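 Binding to human GR; IC50 reported as the geometric mean of two experiments (three for some values), each run in duplicate, with the range of the experiments given.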

[11] = biological target: T5, Androgen receptor (Homo sapiens, UniProt P10275); test: Displacement of [3H]mibolerone from human Androgen receptor
T5 sequence (P10275 whole entry): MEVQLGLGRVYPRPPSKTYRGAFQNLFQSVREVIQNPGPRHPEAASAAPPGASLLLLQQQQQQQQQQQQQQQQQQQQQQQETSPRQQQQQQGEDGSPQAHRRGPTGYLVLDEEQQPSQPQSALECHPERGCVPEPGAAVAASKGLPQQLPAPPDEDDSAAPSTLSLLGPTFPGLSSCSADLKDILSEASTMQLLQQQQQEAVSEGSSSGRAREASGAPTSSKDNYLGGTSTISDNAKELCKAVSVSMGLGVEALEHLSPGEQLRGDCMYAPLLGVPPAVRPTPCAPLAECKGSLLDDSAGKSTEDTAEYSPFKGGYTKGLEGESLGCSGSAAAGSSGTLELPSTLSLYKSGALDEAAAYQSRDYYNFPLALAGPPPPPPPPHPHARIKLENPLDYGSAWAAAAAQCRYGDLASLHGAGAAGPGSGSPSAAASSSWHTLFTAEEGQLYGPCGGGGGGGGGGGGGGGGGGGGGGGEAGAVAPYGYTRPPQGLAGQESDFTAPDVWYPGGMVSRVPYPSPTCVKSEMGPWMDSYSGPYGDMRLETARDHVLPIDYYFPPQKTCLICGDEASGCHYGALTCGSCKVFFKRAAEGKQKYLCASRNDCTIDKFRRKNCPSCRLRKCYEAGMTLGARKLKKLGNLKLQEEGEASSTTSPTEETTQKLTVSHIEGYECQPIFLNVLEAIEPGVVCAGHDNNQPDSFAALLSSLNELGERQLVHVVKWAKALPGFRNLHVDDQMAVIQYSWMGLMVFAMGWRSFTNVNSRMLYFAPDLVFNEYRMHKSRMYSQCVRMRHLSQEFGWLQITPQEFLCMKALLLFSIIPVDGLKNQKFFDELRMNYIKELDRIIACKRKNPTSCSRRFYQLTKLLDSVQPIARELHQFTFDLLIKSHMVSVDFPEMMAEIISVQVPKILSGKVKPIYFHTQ

SMILES	IC50 [2]	IC50 [4]	IC50 [8]	IC50 [11]	also measured
COc1cccc2c1-c1ccc(NS(C)(=O)=O)cc1C(c1ccsc1)O2 (centres undefined)	43 nM	–	–	–	IC50 [1]: 11 nM
COc1cccc2c1-c1ccc(NS(C)(=O)=O)cc1C(c1cccnc1)O2 (centres undefined)	–	–	–	–	IC50 [3]: 460 nM
CCCCCC1Oc2cccc(OC)c2-c2ccc(NS(C)(=O)=O)cc21 (centres undefined)	–	21 nM	–	–	–
COc1cccc2c1-c1ccc(NS(C)(=O)=O)c(Br)c1C(c1ccccc1)O2 (centres undefined)	430 nM	–	454 nM	–	IC50 [5]: 10000 nM; IC50 [6]: 519 nM; IC50 [7]: 2280 nM
COc1cccc2c1-c1ccc(NS(C)(=O)=O)cc1C(C1CCCCC1)O2 (centres undefined)	630 nM	–	–	–	IC50 [9]: 47 nM
COc1cccc2c1-c1ccccc1C(c1ccccc1)O2 (centres undefined)	1910 nM	10000 nM	–	–	–
COc1cccc(C2Oc3cccc(OC)c3-c3ccc(NS(C)(=O)=O)cc32)c1 (centres undefined)	122 nM	–	–	–	IC50 [10]: 6 nM
COc1cccc2c1-c1ccc(NS(C)(=O)=O)cc1C(c1ccccc1)O2 (centres undefined)	87 nM	–	22900 nM	6530 nM	IC50 [9]: 19 nM; IC50 [7]: > 10000 nM
COc1cccc2c1-c1ccc(NS(C)(=O)=O)cc1C(c1cccc(C)c1)O2 (centres undefined)	21 nM	1 nM	333 nM	> 10000 nM	IC50 [5]: 236 nM
COc1cccc2c1-c1ccc(NS(C)(=O)=O)cc1C(c1cc(C)cc(C)c1)O2 (centres undefined)	78 nM	2 nM	1220 nM	> 10000 nM	–
